For series [1], the system named is Trypanosoma cruzi. As to the kind of experiment: Growth inhibition of Trypanosoma cruzi Tulahuen amastigote forms infected in human THP1 cells at 100 uM after 48 hrs relative to control. The class given is functional. As to conditions: THP-1, 48 h, read-out: GI. The method in brief:
(§1)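 PMA-differentiated THP-1 macrophages (4.0 × 10^4 cells/well, 100 ng/ml, 72 h) infected with trypomastigotes at 2:1 parasite/cell overnight at 37 °C. Washed, then 24 h more for amastigote transformation. Compounds added in triplicate for 48 h at 37 °C, 5% CO2. Read-out: CPRG 100 µM with 0.1% NP-40 for 16 h, OD 570/630 nm. Negative control DMSO 1%.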

The nature of series [2]: Cytotoxicity against human THP1 cells assessed as reduction in cell viability after 72 hrs by MTT assay. Particulars: THP-1 cells. The class given is cell-based. An outline of the steps: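 PMA-differentiated THP-1 cells exposed to serial dilutions from 15.6 to 500 µM for 72 h at 37 °C, 5% CO2. Viability by MTT reduction to formazan, dissolved in DMSO, OD 540 nm. Gives CC50.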

The test system of series [3] is Leishmania amazonensis. As to the kind of experiment: Growth inhibition of Leishmania amazonensis MHOM/BR/77/LTB0016 amastigote forms expressing beta-galactosidase infected in human THP1 cells at 100 uM after 48 hrs relative to control. The class given is functional. Particulars: MHOM/BR/77/LTB0016, THP-1, 48 h, read-out: GI. An outline of the steps: (§2)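 THP-1 cells seeded at 4.0 × 10^4 cells/well and differentiated with PMA 100 ng/ml for 72 h. Promastigotes (4-day culture) opsonized 1 h at 34 °C in RPMI-1640 with 10% heat-inactivated human B+ serum. Infection at 10:1 parasite/cell for 3 h at 34 °C, washed, then 24 h for amastigote transformation. Compound treatment in triplicate for 48 h at 34 °C. Read-out: CPRG 100 µM with 0.1% NP-40, 16 h, OD 570/630 nm. Negative control DMSO 1%.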

Series [4] is described as follows: Selectivity index, ratio of CC50 for human THP1 cells to IC50 for Leishmania amazonensis MHOM/BR/77/LTB0016 amastigote forms expressing beta-galactosidase infected in human THP1 cells. The class given is toxicity, cell-based. As to conditions: read-out: Ratio CC50/IC50. An outline of the steps: (§3)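 Ratio of CC50 from the 72 h MTT assay in PMA-differentiated THP-1 cells to IC50 against intracellular amastigotes in THP-1 cells measured by CPRG read-out after 48 h.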

Series [5] relates to Leishmania infantum. As to the kind of experiment: Growth inhibition of Leishmania infantum MHOM/BR/74/PP75 amastigote forms expressing beta-galactosidase infected in human THP1 cells at 50 uM after 48 hrs relative to control. Particulars: MHOM/BR/74/PP75, THP-1, 48 h, read-out: GI. The class given is functional. An outline of the steps: as §2
Series [6] addresses Trypanothione reductase (Trypanosoma cruzi, UniProt P28593). As to the kind of experiment: Inhibition of Trypanosoma cruzi trypanothione reductase expressed in Escherichia coli BL21(DE3) using T(S)2 as substrate incubated for 30 mins in presence of NADPH measured for 30 mins. The method in brief: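 Enzyme purified by affinity chromatography. Then T(S)2 1 µM and compound in DMSO added, 30 min at 27 °C, followed by further DTNB. A412 followed for 30 min. Negative control DMSO 1%.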

A short description of series [7]: Selectivity index, ratio of CC50 for human THP1 cells to IC50 for Trypanosoma cruzi Tulahuen amastigote forms infected in human THP1 cells. The class given is toxicity, cell-based. Particulars: read-out: Ratio CC50/IC50. The method in brief: as §3
The test system of series [8] is Trypanosoma cruzi. As to the kind of experiment: Trypanocidal activity against Trypanosoma cruzi Tulahuen trypomastigote forms at 3.9 to 250 uM after 72 hrs by MTT assay. The class given is functional. The method in brief: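 Culture-derived Tulahuen trypomastigotes raised from infected L929 cells, 1.5 × 10^6 parasites/well. Compounds serially diluted from 250 to 3.9 µM, incubated 72 h at 37 °C, 5% CO2. Viability by MTT, OD 540 nm after dissolving formazan in DMSO. Negative control DMSO 1%.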
Background: Tetrazolium assays rely on reduction of a dye to a coloured formazan, in cell work by metabolically active cells.

The test system of series [9] is Trypanosoma cruzi. As to the kind of experiment: Trypanocidal activity against Trypanosoma cruzi Tulahuen amastigote forms infected in human THP1 cells after 48 hrs. The class given is functional, cell-based. Particulars: THP-1, 48 h. An outline of the steps:
as §1

Series [10] relates to Leishmania amazonensis. As to the kind of experiment: Antileishmanial activity against Leishmania amazonensis MHOM/BR/77/LTB0016 amastigote forms expressing beta-galactosidase infected in human THP1 cells after 48 hrs. As to conditions: MHOM/BR/77/LTB0016, THP-1, 48 h. The class given is functional, cell-based. The method in brief: as §2

Activity calls are given as the source filed them. No cut-off for these calls is given here. Bounds are passed on as bounds.

Sequence of Trypanothione reductase (P28593 whole entry): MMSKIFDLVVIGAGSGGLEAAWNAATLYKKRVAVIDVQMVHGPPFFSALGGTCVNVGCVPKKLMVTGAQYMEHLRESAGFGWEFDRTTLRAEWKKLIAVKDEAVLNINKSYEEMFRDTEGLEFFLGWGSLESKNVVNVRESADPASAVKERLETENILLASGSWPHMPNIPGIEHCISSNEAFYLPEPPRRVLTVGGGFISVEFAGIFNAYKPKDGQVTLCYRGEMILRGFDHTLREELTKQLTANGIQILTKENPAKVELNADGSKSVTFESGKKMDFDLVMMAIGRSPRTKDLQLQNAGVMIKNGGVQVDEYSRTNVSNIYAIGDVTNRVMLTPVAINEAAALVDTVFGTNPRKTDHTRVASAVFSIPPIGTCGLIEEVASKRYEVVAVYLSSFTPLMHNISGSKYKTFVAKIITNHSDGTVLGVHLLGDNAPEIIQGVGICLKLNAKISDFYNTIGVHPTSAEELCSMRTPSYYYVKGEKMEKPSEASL

Turning to `ClCc1ccc(-c2cc(-c3ccc4c(c3)OCO4)no2)cc1`, the inhibition of growth at 100 µM in series [1] came to 95.8%; in series [3], 57.7%. For the same compound, the 50% cytotoxic concentration (CC50) at 72 h in [2] worked out at 182 µM. For the same compound, the selectivity ratio in series [4] stood at 35.8; in series [7], 161. In series [5], the inhibition of growth at 50 µM was 9.01%. Further, the figures for the IC50 in [6], in series [9] and in [10] were more than 100 µM, 1.13 µM and 5.08 µM, respectively. In series [8], the outcome was inactive.

For orientation: CC50 means the concentration that lowers cell viability or growth by half. For orientation: IC50 means the point on the concentration scale where inhibition reaches its midpoint.

For the origin of these results see ChEMBL document CHEMBL3997809, “Design and synthesis of a new series of 3,5-disubstituted isoxazoles active against Trypanosoma cruzi and Leishmania amazonensis” (Eur J Med Chem, 2017).
